ChEMBL document CHEMBL4354869, “pH-Dependent Grafting of Cancer Cells with Antigenic Epitopes Promotes Selective Antibody-Mediated Cytotoxicity” (J Med Chem, 2020)
Calls of active or inactive are those of the source. The calls are words filed in the database; no cut-off is given here.

Key:
MDA-MB-231 [1] = assay: Induction of opsonization in human MDA-MB-231 cells assessed as increase in recruitment of anti-FITC antibody to cell surface at 1 uM measured after 5 to 10 mins at pH 6 to 7.4 by Alexa Fluor 647 conjugated anti-FITC antibody based flow cytometry; type: functional
Outline: (§1)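 Cells in suspension (350000 MDA-MB-231) given 1 μM pH-adjusted conjugate for 5 or 10 min at 37 °C, pH 7.4 or 6.0, washed, then Alexa Fluor 647 anti-FITC mouse mAb in PBS/10% FBS 30 min at 4 °C, PFA-fixed. Flow cytometry, ≥3000 events; fold over pH 7.4 antibody-only cells; mean ± SEM, n = 3.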

Lipid bilayer [2] = assay: Binding affinity to POPC large unilamellar vesicle at 1:300 ratio measured after 30 mins at pH 5 to 7.4 by tryptophan fluorescence spectroscopic analysis
Outline: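 Peptide (7 μM final, from 20 μM stock in 5 mM sodium phosphate pH 8.0) with extruded 100 nm POPC LUVs at 1:300; pH set with HCl, 30 min RT before tryptophan emission spectra were recorded.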

MDA-MB-231 [3] = assay: Induction of opsonization in human MDA-MB-231 cells assessed as increase in recruitment of anti-FITC antibody to cell surface at 1 uM measured after 5 to 10 mins at pH 6 by Alexa Fluor 647 conjugated anti-FITC antibody based flow cytometry relative to pH 7.4; type: functional; outline: as §1
MDA-MB-231 [4] = assay: Induction of opsonization in human MDA-MB-231 cells assessed as increase in recruitment of anti-FITC antibody to cell surface at 1 uM measured after 5 mins at pH 6 to 7.4 by Alexa Fluor 647 conjugated anti-FITC antibody based immunofluorescence microscopic analysis; type: functional
Outline: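 Adherent MDA-MB-231 on poly-L-lysine coverslips given 1 μM conjugate for 5 min, 37 °C, pH 7.4 or 6.0, methanol-fixed, then Alexa Fluor 647 anti-FITC rabbit polyclonal at 30 μg/mL for 1 h at 37 °C, Hoechst nuclear stain; fluorescence microscopy, 20× objective.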

MDA-MB-231 [5] = assay: (§2) Induction of antibody dependent cytotoxicity against human MDA-MB-231 cells assessed as cell lysis at 0.1 uM incubated for 5 mins at pH 6 followed by compound washout prior to anti-FITC antibody addition for 30 mins and subsequent human PBMC addition at 50:1 effector to target ratio measured after 4 hrs by LDH release assay relative to control; type: functional
Outline: (§3)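 150000 target cells (MDA-MB-231; also LnCap, SK-OV-3 with haNK) treated with conjugate 5 min at 37 °C, pH 7.4 or 6.0, washed, 25 μg/mL anti-FITC rabbit polyclonal 30 min 4 °C, then 4 h at 37 °C with PBMCs at 50:1 (RPMI) or haNK at 5:1 (MEMα). LDH release; % lysis relative to antibody-only pH 7.4 cells; mean ± SEM, n = 3–12.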

MDA-MB-231 [6] = assay: as §2, with “assessed as increase in cell lysis” for “assessed as cell lysis”, “relative to pH 7.4” for “relative to control”; type: functional; outline: as §3
MDA-MB-231 [7] = assay: (§4) Induction of antibody dependent cytotoxicity against human MDA-MB-231 cells assessed as induction of cell lysis up to 1 uM incubated for 5 mins at pH 6 to 7.4 followed by compound washout prior to anti-FITC antibody addition for 30 mins and subsequent human haNK cell addition at 5:1 effector to target ratio measured after 4 hrs by LDH release assay; type: functional, cell-based; outline: as §3
LNCaP = assay: as §4, with “LNCAP” for “MDA-MB-231”, “at” for “up to”; type: functional, cell-based; outline: as §3
SK-OV-3 = assay: as §4, with “SKOV3” for “MDA-MB-231”, “at” for “up to”; type: functional, cell-based; outline: as §3
MDA-MB-231 [8] = assay: as §2, with “lysis at > 0.1 uM” for “lysis at 0.1 uM”, “release assay” for “release assay relative to control”; type: functional, cell-based; outline: as §3
MDA-MB-231 [9] = assay: as §4, with “at >” for “up to”; type: functional, cell-based; outline: as §3
Lipid bilayer [10] = assay: Binding affinity to POPC large unilamellar vesicle at 1:300 ratio measured after 30 mins at pH 5 by circular dichroism spectroscopic analysis
Outline: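 Peptide (20 μM stock in 5 mM sodium phosphate pH 8.0; 7 μM final) mixed with POPC LUVs (extruded, 100 nm pores) at 1:300, pH lowered with HCl, 30 min RT. Far-UV CD 260–200 nm in 0.1 cm cuvette, ≥5 scans averaged, liposome spectrum subtracted; expressed as mean residue molar ellipticity.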

| Structure (SMILES) | Activity (MDA-MB-231 [1]) | Activity (Lipid bilayer [2]) | fold change (FC) (MDA-MB-231 [3]) | Activity (MDA-MB-231 [4]) | Activity (MDA-MB-231 [5]) [%] | fold change (FC) (MDA-MB-231 [6]) | Activity (MDA-MB-231 [7]) | Activity (LNCaP) | Activity (SK-OV-3) | Activity (MDA-MB-231 [8]) | Activity (MDA-MB-231 [9]) | Activity (Lipid bilayer [10]) |
| --- | --- | --- | --- | --- | --- | --- | --- | --- | --- | --- | --- | --- |
| CC[C@H](C)[C@H](NC(=O)[C@@H]1CCCN1C(=O)[C@H](CC(N)=O)NC(=O)[C@H](CCC(N)=O)NC(=O)[C@H](CCC(=O)O)NC(=O)[C@H](CSC1CC(=O)N(CCC(=O)NOCCOCCOCCOCCOCCOCCOCCOCCOCCOCCOCCOCCC(=O)NCCCNC(=O)c2ccc(-c3c4ccc(=O)cc-4oc4cc(O)ccc34)c(C(=O)O)c2)C1=O)NCC(N)=O)C(=O)N[C@@H](Cc1ccc(O)cc1)C(=O)N[C@@H](Cc1c[nH]c2ccccc12)C(=O)N[C@@H](C)C(=O)N[C@@H](CCCNC(=N)N)C(=O)N[C@@H](Cc1ccc(O)cc1)C(=O)N[C@@H](C)C(=O)N[C@@H](CC(=O)O)C(=O)N[C@@H](Cc1c[nH]c2ccccc12)C(=O)N[C@@H](CC(C)C)C(=O)N[C@@H](Cc1ccccc1)C(=O)N[C@H](C(=O)N[C@H](C(=O)N1CCC[C@H]1C(=O)N[C@@H](CC(C)C)C(=O)N[C@@H](CC(C)C)C(=O)N[C@@H](CC(C)C)C(=O)N[C@@H](CC(C)C)C(=O)N[C@@H](CC(=O)O)C(=O)N[C@@H](CC(C)C)C(=O)N[C@@H](C)C(=O)N[C@@H](CC(C)C)C(=O)N[C@@H](CC(C)C)C(=O)N[C@H](C(=O)N[C@@H](CC(=O)O)C(=O)N[C@@H](C)C(=O)N[C@@H](CC(=O)O)C(=O)N[C@@H](CCC(=O)O)C(=O)NCC(=O)N[C@H](C(=O)NCC(N)=O)[C@@H](C)O)C(C)C)[C@@H](C)O)[C@@H](C)O (some centres not stated) | Active | Active | 5.4 | Active | 40 | 2 | Active | Active | Active | inactive | inactive | – |
| CC[C@H](C)[C@H](NC(=O)[C@@H]1CCCN1C(=O)[C@H](CC(N)=O)NC(=O)[C@H](CCC(N)=O)NC(=O)[C@H](CCC(=O)O)NC(=O)[C@H](CSC1CC(=O)N(CCC(=O)NOCCOCCOCCOCCOCCOCCOCCOCCOCCOCCOCCOCCC(=O)NCCCNC(=O)c2ccc(-c3c4ccc(=O)cc-4oc4cc(O)ccc34)c(C(=O)O)c2)C1=O)NCC(N)=O)C(=O)N[C@@H](Cc1ccc(O)cc1)C(=O)N[C@@H](Cc1c[nH]c2ccccc12)C(=O)N[C@@H](C)C(=O)N[C@@H](CCCNC(=N)N)C(=O)N[C@@H](Cc1ccc(O)cc1)C(=O)N[C@@H](C)C(=O)N[C@@H](CC(=O)O)C(=O)N[C@@H](Cc1c[nH]c2ccccc12)C(=O)N[C@@H](CC(C)C)C(=O)N[C@@H](Cc1ccccc1)C(=O)N[C@H](C(=O)N[C@H](C(=O)N1CCC[C@H]1C(=O)N[C@@H](CC(C)C)C(=O)N[C@@H](CC(C)C)C(=O)N[C@@H](CC(C)C)C(=O)N[C@@H](CC(C)C)C(=O)N[C@@H](CCC(=O)O)C(=O)N[C@@H](CC(C)C)C(=O)N[C@@H](C)C(=O)N[C@@H](CC(C)C)C(=O)N[C@@H](CC(C)C)C(=O)N[C@H](C(=O)N[C@@H](CC(=O)O)C(=O)N[C@@H](C)C(=O)N[C@@H](CC(=O)O)C(=O)N[C@@H](CCC(=O)O)C(=O)NCC(=O)N[C@H](C(=O)NCC(N)=O)[C@@H](C)O)C(C)C)[C@@H](C)O)[C@@H](C)O (some centres not stated) | Active | Active | 2.9 | – | – | – | – | – | – | – | – | – |
| CC[C@H](C)[C@H](NC(=O)[C@@H]1CCCN1C(=O)[C@H](CC(N)=O)NC(=O)[C@H](CCC(N)=O)NC(=O)[C@H](CCC(=O)O)NC(=O)[C@H](CSC1CC(=O)N(CCC(=O)NOCCOCCOCCOCCOCCOCCOCCOCCOCCOCCOCCOCCOCCOCCOCCOCCOCCOCCOCCOCCOCCOCCOCCOCCC(=O)NCCCNC(=O)c2ccc(-c3c4ccc(=O)cc-4oc4cc(O)ccc34)c(C(=O)O)c2)C1=O)NCC(N)=O)C(=O)N[C@@H](Cc1ccc(O)cc1)C(=O)N[C@@H](Cc1c[nH]c2ccccc12)C(=O)N[C@@H](C)C(=O)N[C@@H](CCCNC(=N)N)C(=O)N[C@@H](Cc1ccc(O)cc1)C(=O)N[C@@H](C)C(=O)N[C@@H](CC(=O)O)C(=O)N[C@@H](Cc1c[nH]c2ccccc12)C(=O)N[C@@H](CC(C)C)C(=O)N[C@@H](Cc1ccccc1)C(=O)N[C@H](C(=O)N[C@H](C(=O)N1CCC[C@H]1C(=O)N[C@@H](CC(C)C)C(=O)N[C@@H](CC(C)C)C(=O)N[C@@H](CC(C)C)C(=O)N[C@@H](CC(C)C)C(=O)N[C@@H](CC(=O)O)C(=O)N[C@@H](CC(C)C)C(=O)N[C@@H](C)C(=O)N[C@@H](CC(C)C)C(=O)N[C@@H](CC(C)C)C(=O)N[C@H](C(=O)N[C@@H](CC(=O)O)C(=O)N[C@@H](C)C(=O)N[C@@H](CC(=O)O)C(=O)N[C@@H](CCC(=O)O)C(=O)NCC(=O)N[C@H](C(=O)NCC(N)=O)[C@@H](C)O)C(C)C)[C@@H](C)O)[C@@H](C)O (some centres not stated) | Active | Active | – | – | – | – | – | – | – | – | – | Active |
